# Assay results published in ChEMBL document CHEMBL1154674, “Synthesis and evaluation of three 18F-labeled aminophenylbenzothiazoles as amyloid imaging agents” (J Med Chem, 2009).
# Assays:
# Type in all cases: ADME, organism-based
# [1] = Biodistribution in NMRI mouse urine at 3.7 MBq/mL, iv after 2 mins by gamma counting; conditions: in vivo
# Procedure, shortened: (§1)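 Male NMRI mice (30-40 g) under isoflurane (1.5-2.5% in oxygen) got 0.1 mL of HPLC-purified tracer diluted with 0.9% NaCl to 3.7 MBq/mL (ethanol ≤10%) via tail vein. Mice were decapitated at 2 or 60 min p.i., and organs, blood and urine were weighed and γ-counted. Values are background-corrected %ID or %ID/g, with blood mass taken as 7% of body mass.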
# [2] = Biodistribution in NMRI mouse urine at 3.7 MBq/mL, iv after 60 mins by gamma counting; conditions: in vivo, 1 h; procedure, shortened: as §1
# Kidney [3] = assay: Biodistribution in NMRI mouse kidney at 3.7 MBq/mL, iv after 2 mins by gamma counting; conditions: in vivo; procedure, shortened: as §1
# Kidney [4] = assay: Biodistribution in NMRI mouse kidney at 3.7 MBq/mL, iv after 60 mins by gamma counting; conditions: in vivo, 1 h; procedure, shortened: as §1
# Kidney [5] = assay: Biodistribution in NMRI mouse kidney assessed per gram of tissue at 3.7 MBq/mL, iv after 2 mins by gamma counting; conditions: in vivo; procedure, shortened: as §1
# Kidney [6] = assay: Biodistribution in NMRI mouse kidney assessed per gram of tissue at 3.7 MBq/mL, iv after 60 mins by gamma counting; conditions: in vivo, 1 h; procedure, shortened: as §1
# Kidney [7] = assay: Drug level in NMRI mouse kidney assessed as standard uptake value at 3.7 MBq/mL, iv after 2 mins by gamma counting; conditions: in vivo
# Procedure, shortened: (§2)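 Male NMRI mice (30-40 g) were anaesthetised with isoflurane. Each received 0.1 mL of HPLC-purified tracer, diluted in 0.9% NaCl to 3.7 MBq/mL (ethanol ≤10%), via a tail vein. Mice were decapitated at 2 or 60 min. Organs were dissected, weighed and γ-counted with background correction. SUV = (organ cpm/organ weight)/(total recovered counts/body weight). Blood mass was taken as 7% of body mass.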
# Kidney [8] = assay: Drug level in NMRI mouse kidney assessed as standard uptake value at 3.7 MBq/mL, iv after 60 mins by gamma counting; conditions: in vivo, 1 h; procedure, shortened: as §2
# Liver [9] = assay: Biodistribution in NMRI mouse liver at 3.7 MBq/mL, iv after 2 mins by gamma counting; conditions: in vivo; procedure, shortened: as §1
# Liver [10] = assay: Biodistribution in NMRI mouse liver at 3.7 MBq/mL, iv after 60 mins by gamma counting; conditions: in vivo, 1 h; procedure, shortened: as §1
# Liver [11] = assay: Biodistribution in NMRI mouse liver assessed per gram of tissue at 3.7 MBq/mL, iv after 2 mins by gamma counting; conditions: in vivo
# Liver [12] = assay: Biodistribution in NMRI mouse liver assessed per gram of tissue at 3.7 MBq/mL, iv after 60 mins by gamma counting; conditions: in vivo, 1 h; procedure, shortened: as §1
# Liver [13] = assay: Drug level in NMRI mouse liver assessed as standard uptake value at 3.7 MBq/mL, iv after 2 mins by gamma counting; conditions: in vivo; procedure, shortened: as §2
# Liver [14] = assay: Drug level in NMRI mouse liver assessed as standard uptake value at 3.7 MBq/mL, iv after 60 mins by gamma counting; conditions: in vivo, 1 h; procedure, shortened: as §2
# [15] = Biodistribution in NMRI mouse spleen/pancreas at 3.7 MBq/mL, iv after 2 mins by gamma counting; conditions: in vivo; procedure, shortened: as §1
# [16] = Biodistribution in NMRI mouse spleen/pancreas at 3.7 MBq/mL, iv after 60 mins by gamma counting; conditions: in vivo, 1 h; procedure, shortened: as §1
# [17] = Biodistribution in NMRI mouse spleen/pancreas assessed per gram of tissue at 3.7 MBq/mL, iv after 2 mins by gamma counting; conditions: in vivo; procedure, shortened: as §1
# [18] = Biodistribution in NMRI mouse spleen/pancreas assessed per gram of tissue at 3.7 MBq/mL, iv after 60 mins by gamma counting; conditions: in vivo, 1 h; procedure, shortened: as §1
# [19] = Drug level in NMRI mouse spleen/pancreas assessed as standard uptake value at 3.7 MBq/mL, iv after 2 mins by gamma counting; conditions: in vivo; procedure, shortened: as §2
# [20] = Drug level in NMRI mouse spleen/pancreas assessed as standard uptake value at 3.7 MBq/mL, iv after 60 mins by gamma counting; conditions: in vivo, 1 h; procedure, shortened: as §2
# Lung [21] = assay: Biodistribution in NMRI mouse lung at 3.7 MBq/mL, iv after 2 mins by gamma counting; conditions: in vivo; procedure, shortened: as §1
# Lung [22] = assay: Biodistribution in NMRI mouse lung at 3.7 MBq/mL, iv after 60 mins by gamma counting; conditions: in vivo, 1 h; procedure, shortened: as §1
# Lung [23] = assay: Biodistribution in NMRI mouse lung assessed per gram of tissue at 3.7 MBq/mL, iv after 2 mins by gamma counting; conditions: in vivo; procedure, shortened: as §1
# Lung [24] = assay: Biodistribution in NMRI mouse lung assessed per gram of tissue at 3.7 MBq/mL, iv after 60 mins by gamma counting; conditions: in vivo, 1 h; procedure, shortened: as §1
# Lung [25] = assay: Drug level in NMRI mouse lung assessed as standard uptake value at 3.7 MBq/mL, iv after 2 mins by gamma counting; conditions: in vivo; procedure, shortened: as §2
# Lung [26] = assay: Drug level in NMRI mouse lung assessed as standard uptake value at 3.7 MBq/mL, iv after 60 mins by gamma counting; conditions: in vivo, 1 h; procedure, shortened: as §2
# Heart [27] = assay: Biodistribution in NMRI mouse heart at 3.7 MBq/mL, iv after 2 mins by gamma counting; conditions: in vivo; procedure, shortened: as §1
# Heart [28] = assay: Biodistribution in NMRI mouse heart at 3.7 MBq/mL, iv after 60 mins by gamma counting; conditions: in vivo, 1 h; procedure, shortened: as §1
# Heart [29] = assay: Biodistribution in NMRI mouse heart assessed per gram of tissue at 3.7 MBq/mL, iv after 2 mins by gamma counting; conditions: in vivo; procedure, shortened: as §1
# Heart [30] = assay: Biodistribution in NMRI mouse heart assessed per gram of tissue at 3.7 MBq/mL, iv after 60 mins by gamma counting; conditions: in vivo, 1 h; procedure, shortened: as §1
# Heart [31] = assay: Drug level in NMRI mouse heart assessed as standard uptake value at 3.7 MBq/mL, iv after 2 mins by gamma counting; conditions: in vivo; procedure, shortened: as §2
# Heart [32] = assay: Drug level in NMRI mouse heart assessed as standard uptake value at 3.7 MBq/mL, iv after 60 mins by gamma counting; conditions: in vivo, 1 h; procedure, shortened: as §2
# Intestine [33] = assay: Biodistribution in NMRI mouse intestine at 3.7 MBq/mL, iv after 2 mins by gamma counting; conditions: in vivo; procedure, shortened: as §1
# Intestine [34] = assay: Biodistribution in NMRI mouse intestine at 3.7 MBq/mL, iv after 60 mins by gamma counting; conditions: in vivo, 1 h; procedure, shortened: as §1
# Stomach [35] = assay: Biodistribution in NMRI mouse stomach at 3.7 MBq/mL, iv after 2 mins by gamma counting; conditions: in vivo; procedure, shortened: as §1
# Stomach [36] = assay: Biodistribution in NMRI mouse stomach at 3.7 MBq/mL, iv after 60 mins by gamma counting; conditions: in vivo, 1 h; procedure, shortened: as §1
# [37] = Biodistribution in NMRI mouse cerebrum at 3.7 MBq/mL, iv after 2 mins by gamma counting; conditions: in vivo; procedure, shortened: as §1
# [38] = Biodistribution in NMRI mouse cerebrum at 3.7 MBq/mL, iv after 60 mins by gamma counting; conditions: in vivo, 1 h; procedure, shortened: as §1
# [39] = Biodistribution in NMRI mouse cerebrum assessed per gram of tissue at 3.7 MBq/mL, iv after 2 mins by gamma counting; conditions: in vivo; procedure, shortened: as §1
# [40] = Biodistribution in NMRI mouse cerebrum assessed per gram of tissue at 3.7 MBq/mL, iv after 60 mins by gamma counting; conditions: in vivo, 1 h; procedure, shortened: as §1
# [41] = Drug level in NMRI mouse cerebrum assessed as standard uptake value at 3.7 MBq/mL, iv after 2 mins by gamma counting; conditions: in vivo; procedure, shortened: as §2
# [42] = Drug level in NMRI mouse cerebrum assessed as standard uptake value at 3.7 MBq/mL, iv after 60 mins by gamma counting; conditions: in vivo, 1 h; procedure, shortened: as §2
# Cerebellum [43] = assay: Biodistribution in NMRI mouse cerebellum at 3.7 MBq/mL, iv after 2 mins by gamma counting; conditions: in vivo; procedure, shortened: as §1
# Cerebellum [44] = assay: Biodistribution in NMRI mouse cerebellum at 3.7 MBq/mL, iv after 60 mins by gamma counting; conditions: in vivo, 1 h; procedure, shortened: as §1
# Cerebellum [45] = assay: Biodistribution in NMRI mouse cerebellum assessed per gram of tissue at 3.7 MBq/mL, iv after 2 mins by gamma counting; conditions: in vivo; procedure, shortened: as §1
# Cerebellum [46] = assay: Biodistribution in NMRI mouse cerebellum assessed per gram of tissue at 3.7 MBq/mL, iv after 60 mins by gamma counting; conditions: in vivo, 1 h; procedure, shortened: as §1
# Cerebellum [47] = assay: Drug level in NMRI mouse cerebellum assessed as standard uptake value at 3.7 MBq/mL, iv after 2 mins by gamma counting; conditions: in vivo; procedure, shortened: as §2
# Cerebellum [48] = assay: Drug level in NMRI mouse cerebellum assessed as standard uptake value at 3.7 MBq/mL, iv after 60 mins by gamma counting; conditions: in vivo, 1 h; procedure, shortened: as §2
# Blood [49] = assay: Biodistribution in NMRI mouse blood at 3.7 MBq/mL, iv after 2 mins by gamma counting; conditions: in vivo; procedure, shortened: as §1
# Blood [50] = assay: Biodistribution in NMRI mouse blood at 3.7 MBq/mL, iv after 60 mins by gamma counting; conditions: in vivo, 1 h; procedure, shortened: as §1
# Blood [51] = assay: Biodistribution in NMRI mouse blood assessed per gram of tissue at 3.7 MBq/mL, iv after 2 mins by gamma counting; conditions: in vivo; procedure, shortened: as §1
# Blood [52] = assay: Biodistribution in NMRI mouse blood assessed per gram of tissue at 3.7 MBq/mL, iv after 60 mins by gamma counting; conditions: in vivo, 1 h; procedure, shortened: as §1
# Blood [53] = assay: Drug level in NMRI mouse blood assessed as standard uptake value at 3.7 MBq/mL, iv after 2 mins by gamma counting; conditions: in vivo; procedure, shortened: as §2
# Blood [54] = assay: Drug level in NMRI mouse blood assessed as standard uptake value at 3.7 MBq/mL, iv after 60 mins by gamma counting; conditions: in vivo, 1 h; procedure, shortened: as §2
smiles,measurement,setting,value
Cc1ccc2nc(-c3ccc([18F])cc3)sc2c1,Drug uptake,[1],0.2%
same,Drug uptake,[2],3.3%
same,Drug uptake,Kidney [3],5.8%
same,Drug uptake,Kidney [4],2.3%
same,Drug uptake,Kidney [5],9.3%
same,Drug uptake,Kidney [6],3.6%
same,SUV,Kidney [7],3.4
same,SUV,Kidney [8],1.4
same,Drug uptake,Liver [9],24.8%
same,Drug uptake,Liver [10],51.8%
same,Drug uptake,Liver [11],12%
same,Drug uptake,Liver [12],24.6%
same,SUV,Liver [13],4.5
same,SUV,Liver [14],9.2
same,Drug uptake,[15],1.3%
same,Drug uptake,[16],0.1%
same,Drug uptake,[17],4%
same,Drug uptake,[18],0.4%
same,SUV,[19],1.5
same,SUV,[20],0.2
same,Drug uptake,Lung [21],3.6%
same,Drug uptake,Lung [22],0.3%
same,Drug uptake,Lung [23],14.4%
same,Drug uptake,Lung [24],1.3%
same,SUV,Lung [25],5.3
same,SUV,Lung [26],0.5
same,Drug uptake,Heart [27],0.9%
same,Drug uptake,Heart [28],0.1%
same,Drug uptake,Heart [29],5.4%
same,Drug uptake,Heart [30],0.5%
same,SUV,Heart [31],2
same,SUV,Heart [32],0.2
same,Drug uptake,Intestine [33],8.9%
same,Drug uptake,Intestine [34],19.3%
same,Drug uptake,Stomach [35],1.3%
same,Drug uptake,Stomach [36],1.1%
same,Drug uptake,[37],1.62%
same,Drug uptake,[38],0.07%
same,Drug uptake,[39],5.33%
same,Drug uptake,[40],0.27%
same,SUV,[41],1.97
same,SUV,[42],0.1
same,Drug uptake,Cerebellum [43],0.42%
same,Drug uptake,Cerebellum [44],0.04%
same,Drug uptake,Cerebellum [45],5.99%
same,Drug uptake,Cerebellum [46],0.39%
same,SUV,Cerebellum [47],2.21
same,SUV,Cerebellum [48],0.15
same,Drug uptake,Blood [49],5.7%
same,Drug uptake,Blood [50],2.8%
same,Drug uptake,Blood [51],2.2%
same,Drug uptake,Blood [52],1.1%
same,SUV,Blood [53],0.8
same,SUV,Blood [54],0.4
